Most compounds without a hit are left out; they make up all but 2.3% or so of the library.
SUMO1 PPI mod = modulators of SUMO1 protein-protein interactions, primary screen, biochemical, uHTS. Small ubiquitin-related modifier 1 (Homo sapiens), P63165. SUMO1 binding to a labelled peptide, TR-FRET, 1 h. inhibition, % at 20 µM. hit rate 0.33% among 360,000; in the data active = inhibition above about 37%
Target sequence (P63165 whole entry, looked up): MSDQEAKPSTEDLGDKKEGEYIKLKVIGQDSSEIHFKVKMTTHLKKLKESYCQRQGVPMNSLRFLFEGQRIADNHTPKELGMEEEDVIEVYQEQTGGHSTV
STEP block = STEP phosphatase inhibitors, primary screen, biochemical, fluorescence intensity, uHTS. Tyrosine-protein phosphatase non-receptor type 5 (Homo sapiens), P54829. recombinant STEP, OMFP fluorogenic substrate. inhibition, % at 20 µM. hit rate 0.25% among 360,000;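 active = inhibition at 20 µM, scaled per plate between control wells, above about 37%, limit read from the data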
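System: STEP (striatal-enriched tyrosine phosphatase) enzyme, cell-free; medium: Bis-Tris pH 6.0 buffer with DTT, detergent; dosing: 20 µM, 1% DMSO; times: reaction 20 min, ambient temperature; detection: fluorescence, 480/540 nm; read-out basis: normalized % inhibition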
Scp-1 inhibitor = Scp-1 phosphatase inhibitors, primary screen, biochemical, colorimetric, uHTS. Carboxy-terminal domain RNA polymerase II polypeptide A small phosphatase 1 (Homo …. Recombinant Scp1, phosphopeptide, malachite green phosphate absorbance. inhibition, % at 20 µM. hit rate 0.88% among 340,000;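 active = inhibition above about 50% at 20 µM, limit read from the data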
Target sequence (Q9GZU7 76-261 limits assumed): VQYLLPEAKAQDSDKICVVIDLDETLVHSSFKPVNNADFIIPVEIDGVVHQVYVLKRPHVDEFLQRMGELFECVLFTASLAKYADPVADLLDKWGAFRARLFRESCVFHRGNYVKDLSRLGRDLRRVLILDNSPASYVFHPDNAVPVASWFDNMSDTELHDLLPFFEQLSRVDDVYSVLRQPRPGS
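Incubation: 45 min enzyme reaction at room temperature / System: truncated SCP-1 phosphatase (76-261aa) / Reagent: Phospho 17-mer peptide substrate / Buffer or medium: Acidic Tris acetate buffer with magnesium and detergent / Signal: absorbance at 630 nm / Doses: one concentration, 20 µM, with 1.0% DMSO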
DNMT1 block = human DNMT1 methyltransferase inhibitors, primary screen, biochemical, molecular beacon, fluorescence, HinP1I cleavage, uHTS; hit rate 0.83% among 360,000; AID 588458, 2011; DNA (cytosine-5)-methyltransferase 1 (Homo sapiens), P26358; inhibition (reported as % activation of signal), % at 10 µM; in the data active = inhibition above about 50%
LMPTP block = LMPTP phosphatase inhibitors, primary screen, biochemical, fluorescence intensity, uHTS; hit rate 0.22% among 360,000; Low molecular weight phosphotyrosine protein phosphatase (Homo sapiens), P24666; inhibition, % at 20 µM; recombinant LMPTP-A, OMFP fluorogenic substrate;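 active = compounds that cut the enzyme signal by at least half of the control window in the single-dose screen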
Target sequence (P24666 whole entry, looked up): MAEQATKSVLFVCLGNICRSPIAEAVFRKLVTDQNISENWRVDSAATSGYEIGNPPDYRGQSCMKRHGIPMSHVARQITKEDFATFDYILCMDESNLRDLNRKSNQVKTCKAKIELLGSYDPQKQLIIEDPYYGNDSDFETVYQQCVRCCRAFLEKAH
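test system = LMPTP-A | amount = 0.625 nM LMPTP-A final | reagent = fluorogenic phosphatase substrate OMFP at 400 µM final | incubation = 50 min at room temperature | benchmarks = no-enzyme low control, uninhibited high control | medium = Bis-Tris pH 6.0, DTT, detergent | signal = fluorescence intensity of OMFP turnover product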
Rpn11 inh = Rpn11 (PSMD14) deubiquitinase inhibitors, primary screen, biochemical, fluorescence polarization, uHTS. inhibition, % at 20 µM. AID 588493, 2011. human 26S proteasome, Ub4-pepOG fluorescence polarization; 20S core pre-blocked with epoxomicin. hit rate 0.59% among 360,000. 26S proteasome non-ATPase regulatory subunit 14 (Homo sapiens), O00487;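 active = inhibition at 20 µM, scaled to each plate's controls, above about 33%, limit read from the data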
Beacon interf DR = spectral interference with molecular beacon fluorescence, dose response, artefact control for DNMT1 inhibitor project, biochemical, fluorescent molecular beacon. shares compounds with DNMT1 block. spectral interference counter-screen. IC50, µM. 200 tested, under 10 active; call rule not given here
DNMT1 inh conf = DNMT1 methyltransferase inhibitor retest, confirmation, biochemical, molecular beacon, fluorescence, single concentration; shares compounds with DNMT1 block; DNMT1 molecular beacon HinP1I cleavage; inhibition, % at 10 µM; hit rate 8% among 2,300; AID 602385, 2012;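 active = average inhibition of at least 30% in the single-concentration confirmation test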
Beacon interf = beacon fluorescence artifact counter-screen; shares compounds with DNMT1 block; DNMT1 molecular beacon spectral interference counterscreen, fluorescence 485/520; activation (fluorescence interference), % at 10 µM; hit rate 1% among 2,300;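 active = activation of at least 30% at 10 µM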;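 note: DNMT1 catalytic domain with a HinP1I cleavage step and a FAM/dabcyl DNA beacon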
Numbers stand for hits; n = inactive; x = no result shown.

SMILES	SUMO1 PPI mod	STEP block	Scp-1 inhibitor	DNMT1 block	LMPTP block	Rpn11 inh	DNMT1 inh conf	Beacon interf	others
CCOc1ccc(S(=O)(=O)N2CCCC(C(=O)N3CCCC3)C2)cc1 (stereo unspecified)	n	n	n	n	n	n	x	x
COCCNC(=O)c1ccc(-c2cn[nH]c2)c2ccoc12	n	n	x	68	n	n	n	n
CSc1ccccc1NC(=O)CN(C)C(=O)C1CCN(C(=O)Nc2ccccc2)CC1	n	n	n	n	n	n	x	x
O=C(CCN1CCN(c2ccccc2)CC1)N/N=C/c1ccc(O)c(O)c1O	n	n	n	78.8	66.8	n	n	n
C#CCOCCOCCOCCNc1nc(N2CCN(C(=O)CCCCCCCCCCNC(=O)Cn3cc(C[C@@H](C)O)nn3)CC2)nc(N2CCN(C(=O)CCCCCCCCCCNC(=O)[C@H](CCCCN)n3cc(C[C@@H](C)CC)nn3)CC2)n1	n	n	n	n	n	n	x	x
CCN(CC)CCNc1nc2cc(OC)c(OC)cc2c2nc(-c3ccccc3)nn12	n	n	n	67	n	n	n	n	Beacon interf DR=n
NC(=O)CC(NC(=O)Cc1ccc(Br)cc1)c1ccc(N2CCC(Cc3ccccc3)CC2)c([N+](=O)[O-])c1 (stereo unspecified)	n	n	n	87	n	n	n	n
CN(Cc1ccccc1)c1ccc(C(CC(N)=O)NC(=O)Cc2ccc(Br)cc2)cc1[N+](=O)[O-] (stereo unspecified)	n	n	n	80	n	n	n	n
COC(=O)c1ccc(/C=C/C(=O)OCC(=O)Nc2sccc2C(N)=O)cc1	n	n	n	n	n	n	x	x
O=C(/C=C/c1ccco1)Nc1scc(-c2ccccc2)c1C(=O)O	n	n	n	82	n	n	n	n
COc1ccccc1NC(=O)c1nn(-c2ccccc2)ccc1=O	n	n	n	n	n	n	x	x
O=C(COC(=O)/C=C/c1cccc(F)c1)NC(=O)NCc1ccccc1	n	n	n	n	n	n	x	x
Cc1ccc([C@H]2C[C@H](O)[C@@H](n3cc(C4CC4)nn3)CN2C(=O)C2CCCCC2)cc1	n	n	x	n	n	n	x	x
O=C(NCc1ccco1)c1nc2nc(-c3cccs3)cc(C(F)(F)F)n2n1	n	n	n	56	n	n	n	n
O=C(Cn1ncc(Cl)c(Cl)c1=O)Nc1ccc2c(c1)OCO2	n	n	n	n	n	n	x	x
Cc1ccc(/C=C/C(=O)Nc2nnc(SCc3ccc(C#N)cc3)s2)o1	n	n	n	n	n	n	n	n
COc1ccc2[nH]c(C(=O)NCc3ccccc3)c(C)c2c1	n	n	n	70	n	n	n	n
CCN(C(=O)CSc1nc2ccc(OC)cc2[nH]1)c1c(N)n(Cc2ccccc2)c(=O)[nH]c1=O	n	n	n	n	n	n	x	x
CCOC1=C2[C@H](c3ccccc3F)N(S(=O)(=O)c3ccc(C)cc3)C[C@H]2n2c(=O)n(-c3ccccc3)c(=O)n2C1	n	n	x	n	n	n	x	x
CSc1nnc2c3cc(C)ccc3n(Cc3ccccc3)c2n1	n	n	n	77	n	n	n	n
O=C(N/N=C/c1ccc(O)cc1)c1cccc(C(F)(F)F)c1	n	n	n	n	n	n	x	x
Cc1nn(Cc2c(Cl)cccc2Cl)c(C)c1NC(=O)c1cn(-c2ccccc2)nc1-c1ccccc1	n	n	n	67.8	n	n	n	n
Cc1noc(C)c1C(=O)N1CCC1(C)C(=O)NS(=O)(=O)c1ccc(F)cc1F (stereo unspecified)	n	n	x	n	n	n	x	x
COc1cc(/C=C(\C#N)C(=O)NCc2ccccc2)ccc1OCc1ccc(C(=O)O)cc1	n	n	n	n	n	n	x	x
COc1cc(/C=C(\C#N)C(=O)NCC2CCCO2)cc(OC)c1OC (stereo unspecified)	n	n	n	57	n	n	n	n
SMILES	SUMO1 PPI mod	STEP block	Scp-1 inhibitor	DNMT1 block	LMPTP block	Rpn11 inh	DNMT1 inh conf	Beacon interf	others
Cc1ccc(S(=O)(=O)N(C)C)cc1NC(=O)COC(=O)/C=C/c1ccc(F)cc1	n	n	n	n	n	n	x	x
C=C(C)[C@@H]1CC[C@]2(C(=O)O)CC[C@]3(C)[C@H](CC[C@@H]4[C@@]5(C)CC[C@H](O)C(C)(C)[C@@H]5CC[C@]43C)[C@@H]12	n	n	n	53	n	n	n	n
COC(=O)c1c(NC(=O)COC(=O)[C@@H](NS(=O)(=O)c2cccc(Cl)c2)C(C)C)sc2c1CCC2	n	n	n	n	n	n	x	x
Cc1ccc(NC(=O)c2ccc3c(c2)C(=O)N(c2ccccc2C)C3=O)nc1	n	n	n	79.6	n	n	n	n
COc1cccc(-c2cc(C(F)(F)F)nc(-n3cncn3)n2)c1	n	n	n	n	n	n	x	x
COc1ccc2nc(N3C(=O)CNC3=S)sc2c1	n	n	n	n	n	n	x	x
Cc1ccc(NC(=O)CCC(=O)OCC(=O)c2ccc(-c3ccccc3)cc2)cc1	n	n	n	51.2	n	n	n	n
CCCCCOC(=O)Cn1c(=O)oc2ccc(C)cc21	n	n	n	72.5	n	n	n	n
O=S(=O)(NC1CCN(S(=O)(=O)c2c(F)cccc2F)CC1)c1ccc2c(c1)OCCO2	n	n	n	n	n	n	x	x
N=C1/C(=C/c2coc3ccccc3c2=O)C(=O)N=C2SC(c3ccco3)=NN12	n	n	54.2	65.5	n	x	n	n	Beacon interf DR=n
Cc1cccc(C)c1NC(=O)CNC(=O)CNC(=O)c1ccc2c(c1)OCO2	n	n	n	n	n	n	x	x
COc1ccccc1CCNC(C)CCc1ccc(O)cc1 (stereo unspecified)	n	n	n	67.6	n	n	n	n
CCc1nnc(NC(=O)CSc2nc(-c3ccccc3)cc(-c3ccc(F)cc3)c2C#N)s1	n	n	n	52	n	n	n	n
COc1ccc(S(=O)(=O)N2CCCOC2CNC(=O)C(=O)NCc2ccco2)cc1C (stereo unspecified)	n	n	n	71	n	n	n	n
Cc1nn(CCCC(=O)NCc2ccc(Cl)cc2)c(C)c1[N+](=O)[O-]	n	n	n	69	n	n	n	n
CCC(CC)C(=O)N(C)c1c(C)nc2c(OCc3ccccc3C)cccn12	n	n	x	68	n	n	n	n

Source: PubChem
